Test results taken from ChEMBL document CHEMBL1240347, “MK-7009, a potent and selective inhibitor of hepatitis C virus NS3/4A protease” (Antimicrob Agents Chemother, 2010).

Assays:
[1] = molecular target: Cathepsin B (Homo sapiens, UniProt P07858); experiment: Inhibition of human Cathepsin B
[2] = Inhibition of Hepatitis C virus genotype 2b NS3/4A protease activity; design: species or system Hepatitis C virus subtype 2b
In short: (§1)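 Recombinant NS3/4A protease was expressed in and purified from E. coli. Inhibition was measured by a time-resolved, internally quenched fluorescence assay at low enzyme concentration. Kis were reported.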

[3] = molecular target: Procathepsin L (Homo sapiens, UniProt P07711); experiment: Inhibition of human Cathepsin L
[4] = test system: Hepatitis C virus; experiment: Antiviral activity against Hepatitis C virus genotype 1b infected in […] cell by cell-based HCV replicon assay in presence of 50% normal human serum; assay type: functional, organism-based, Hepacivirus hominis
In short: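 Stable genotype 1b (con1) replicon cell line HB1, assayed in the presence of 50% normal human serum.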

[5] = molecular target: T1, Cathepsin K (Homo sapiens, UniProt P43235); experiment: Inhibition of human Cathepsin K
T1 sequence (P43235 whole entry): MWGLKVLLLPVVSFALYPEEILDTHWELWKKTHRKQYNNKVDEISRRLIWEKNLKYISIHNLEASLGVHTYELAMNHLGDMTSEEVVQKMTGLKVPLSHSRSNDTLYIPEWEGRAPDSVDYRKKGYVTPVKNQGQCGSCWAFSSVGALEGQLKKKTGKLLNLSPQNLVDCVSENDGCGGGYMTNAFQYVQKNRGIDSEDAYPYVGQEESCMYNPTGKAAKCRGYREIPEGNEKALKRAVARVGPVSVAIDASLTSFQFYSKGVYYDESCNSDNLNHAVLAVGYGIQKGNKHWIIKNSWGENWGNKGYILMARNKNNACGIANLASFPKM

[6] = molecular target: T2, Cathepsin F (Homo sapiens, UniProt Q9UBX1); experiment: Inhibition of human Cathepsin F
T2 sequence (Q9UBX1 whole entry): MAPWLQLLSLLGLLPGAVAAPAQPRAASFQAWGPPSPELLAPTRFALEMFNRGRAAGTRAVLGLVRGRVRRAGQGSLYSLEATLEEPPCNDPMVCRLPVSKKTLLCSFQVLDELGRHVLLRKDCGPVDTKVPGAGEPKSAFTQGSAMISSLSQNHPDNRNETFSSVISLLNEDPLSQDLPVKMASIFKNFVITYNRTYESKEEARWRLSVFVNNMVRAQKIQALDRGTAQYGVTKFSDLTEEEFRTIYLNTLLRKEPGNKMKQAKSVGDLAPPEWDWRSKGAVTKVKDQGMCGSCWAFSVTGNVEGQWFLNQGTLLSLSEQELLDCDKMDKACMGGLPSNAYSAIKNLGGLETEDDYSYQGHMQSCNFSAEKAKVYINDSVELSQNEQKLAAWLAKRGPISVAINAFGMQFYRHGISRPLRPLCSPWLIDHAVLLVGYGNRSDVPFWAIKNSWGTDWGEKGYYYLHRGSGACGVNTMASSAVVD

[7] = Inhibition of Hepatitis C virus genotype 1a NS3/4A protease activity; design: species or system Hepatitis C virus subtype 1a; in short: as §1
[8] = Inhibition of Hepatitis C virus genotype 2a NS3/4A protease activity; design: species or system Hepatitis C virus subtype 2a; in short: as §1
[9] = molecular target: T3, Cathepsin L2 (Homo sapiens, UniProt O60911); experiment: Inhibition of human Cathepsin V
T3 sequence (O60911 whole entry): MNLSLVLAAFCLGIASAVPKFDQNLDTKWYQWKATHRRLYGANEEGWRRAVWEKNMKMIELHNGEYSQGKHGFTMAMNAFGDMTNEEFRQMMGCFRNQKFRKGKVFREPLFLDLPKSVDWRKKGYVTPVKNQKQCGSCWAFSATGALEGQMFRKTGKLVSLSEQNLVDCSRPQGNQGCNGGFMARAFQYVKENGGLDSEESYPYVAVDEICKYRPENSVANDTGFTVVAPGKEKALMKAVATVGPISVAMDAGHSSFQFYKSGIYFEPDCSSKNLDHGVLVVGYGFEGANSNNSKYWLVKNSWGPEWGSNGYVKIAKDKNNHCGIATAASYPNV

[10] = molecular target: Cathepsin S (Homo sapiens, UniProt P25774); experiment: Inhibition of human Cathepsin S
[11] = test system: Hepatitis C virus; experiment: Antiviral activity against Hepatitis C virus genotype 2a infected in […] cell by cell-based HCV replicon assay in presence of 10% fetal bovine serum; assay type: functional, organism-based, Hepacivirus hominis
[12] = test system: Hepatitis C virus; experiment: Inhibition of Hepatitis C virus genotype 1b NS3/4A protease activity; design: species or system Hepatitis C virus subtype 1b; in short: as §1
[13] = molecular target: T4, Chymase (Homo sapiens, UniProt P23946); experiment: Inhibition of human Chymase
T4 sequence (P23946 whole entry): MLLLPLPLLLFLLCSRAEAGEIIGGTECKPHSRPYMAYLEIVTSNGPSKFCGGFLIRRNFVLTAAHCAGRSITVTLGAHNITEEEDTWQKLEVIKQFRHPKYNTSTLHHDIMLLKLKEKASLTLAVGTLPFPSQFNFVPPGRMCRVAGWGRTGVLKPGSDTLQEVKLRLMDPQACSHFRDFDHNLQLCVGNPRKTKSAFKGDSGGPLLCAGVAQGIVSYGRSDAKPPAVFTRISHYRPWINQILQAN

[14] = Cytotoxicity against […] cells; assay type: cell-based; settings: HB1
[15] = molecular target: T5, Neutrophil elastase (Homo sapiens, UniProt P08246); experiment: Inhibition of human Neutrophil elastase 2
T5 sequence (P08246 whole entry): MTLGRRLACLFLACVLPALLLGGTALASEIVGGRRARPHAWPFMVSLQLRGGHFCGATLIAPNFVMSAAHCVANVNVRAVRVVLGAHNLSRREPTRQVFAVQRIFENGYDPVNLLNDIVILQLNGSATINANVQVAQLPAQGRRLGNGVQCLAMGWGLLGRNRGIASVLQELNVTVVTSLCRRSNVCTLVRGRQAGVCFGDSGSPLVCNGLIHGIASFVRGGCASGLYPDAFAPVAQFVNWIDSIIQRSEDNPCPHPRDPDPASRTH

[16] = test system: Hepatitis C virus; experiment: Antiviral activity against Hepatitis C virus genotype 1b infected in […] cell by cell-based HCV replicon assay in presence of 10% fetal bovine serum; assay type: functional, organism-based, Hepacivirus hominis
In short: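 Stable genotype 1b (con1) replicon cell line HB1, assayed in medium with 10% fetal bovine serum.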

[17] = molecular target: Chymotrypsin-like elastase family member 1 (Homo sapiens, UniProt Q9UNI1); experiment: Inhibition of human Pancreatic elastase 1
[18] = Inhibition of human Chymotrypsin
[19] = molecular target: Serine protease 1 (Homo sapiens, UniProt P07477); experiment: Inhibition of human Trypsin activity
Serine protease 1, sequence (P07477 whole entry): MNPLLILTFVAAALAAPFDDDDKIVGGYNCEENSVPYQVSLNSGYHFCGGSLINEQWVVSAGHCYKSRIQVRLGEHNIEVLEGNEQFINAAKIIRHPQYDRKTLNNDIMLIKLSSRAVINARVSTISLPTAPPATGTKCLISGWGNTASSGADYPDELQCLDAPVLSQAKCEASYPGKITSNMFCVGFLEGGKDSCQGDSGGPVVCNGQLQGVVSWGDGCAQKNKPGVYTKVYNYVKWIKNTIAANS

Cathepsin S, sequence (P25774 whole entry): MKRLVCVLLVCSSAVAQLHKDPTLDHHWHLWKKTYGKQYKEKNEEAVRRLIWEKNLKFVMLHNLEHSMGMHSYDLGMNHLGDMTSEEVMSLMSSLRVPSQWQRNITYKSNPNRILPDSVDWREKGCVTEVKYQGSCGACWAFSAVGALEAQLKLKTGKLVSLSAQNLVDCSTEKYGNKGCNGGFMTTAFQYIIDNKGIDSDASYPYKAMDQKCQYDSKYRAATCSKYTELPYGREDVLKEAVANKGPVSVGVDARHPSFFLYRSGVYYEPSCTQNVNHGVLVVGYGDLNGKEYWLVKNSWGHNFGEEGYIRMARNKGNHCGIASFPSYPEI
Procathepsin L, sequence (P07711 whole entry): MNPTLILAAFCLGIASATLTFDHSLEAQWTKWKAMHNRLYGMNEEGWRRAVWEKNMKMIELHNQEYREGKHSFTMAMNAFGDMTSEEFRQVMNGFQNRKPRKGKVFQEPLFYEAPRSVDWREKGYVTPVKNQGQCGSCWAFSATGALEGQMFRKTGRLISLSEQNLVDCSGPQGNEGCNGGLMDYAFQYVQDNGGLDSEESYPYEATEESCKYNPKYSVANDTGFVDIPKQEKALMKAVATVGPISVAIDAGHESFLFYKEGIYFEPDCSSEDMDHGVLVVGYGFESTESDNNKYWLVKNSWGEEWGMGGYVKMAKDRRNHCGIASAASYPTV
Chymotrypsin-like elastase family member 1, sequence (Q9UNI1 whole entry): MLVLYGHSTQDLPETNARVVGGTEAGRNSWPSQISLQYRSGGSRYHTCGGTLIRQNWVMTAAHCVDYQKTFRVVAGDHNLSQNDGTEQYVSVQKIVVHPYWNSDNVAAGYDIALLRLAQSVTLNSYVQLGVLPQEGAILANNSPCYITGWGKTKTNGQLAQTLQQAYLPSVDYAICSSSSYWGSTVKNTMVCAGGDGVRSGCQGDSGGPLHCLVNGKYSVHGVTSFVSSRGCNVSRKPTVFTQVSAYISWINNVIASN

IC50 [1] [nM] | IC50 [3] [nM] | IC50 [5] [nM] | IC50 [6] [nM] | IC50 [9] [nM] | IC50 [10] [nM] | EC50 [11] [nM] | IC50 [13] [nM] | IC50 [15] [nM] | EC50 [16] [nM] | IC50 [17] [nM] | IC50 [18] [nM] | IC50 [19] [nM] | SMILES | Ki [2] [nM] | EC50 [4] [nM] | Ki [7] [nM] | Ki [8] [nM] | Ki [12] [nM] | EC50 [14] [nM]
> 3300 | 760 | 40 | 1100 | 75 | 120 | 170 | 32 | > 10000 | 480 | > 10000 | – | – | CC(C)(C)NC(=O)N[C@H](C(=O)N1C[C@H]2[C@@H]([C@H]1C(=O)NC(CC1CCC1)C(=O)C(N)=O)C2(C)C)C(C)(C)C (some centres undefined) [BOCEPREVIR] | 21 | 1180 | 21 | 25 | 28 | > 50000
4400 | 3500 | 630 | > 10000 | 1350 | 300 | 390 | 26 | 8000 | 1100 | 30 | 3000 | > 10000 | CCC[C@H](NC(=O)[C@@H]1[C@H]2CCC[C@H]2CN1C(=O)[C@@H](NC(=O)[C@@H](NC(=O)c1cnccn1)C1CCCCC1)C(C)(C)C)C(=O)C(=O)NC1CC1 [TELAPREVIR] | 42 | 8600 | 130 | 54 | 93 | > 50000

SMILES | IC50 [1] [nM] | IC50 [3] [nM] | IC50 [5] [nM] | IC50 [6] [nM] | IC50 [9] [nM] | IC50 [10] [nM] | EC50 [11] [nM] | IC50 [13] [nM] | IC50 [15] [nM] | EC50 [16] [nM] | IC50 [17] [nM] | IC50 [18] [nM] | IC50 [19] [nM] | Ki [2] [nM] | EC50 [4] [nM] | Ki [7] [nM] | Ki [8] [nM] | Ki [12] [nM] | EC50 [14] [nM]
COc1ccc2c(O[C@@H]3C[C@H]4C(=O)N[C@]5(C(=O)O)C[C@H]5/C=C\CCCCC[C@H](NC(=O)OC5CCCC5)C(=O)N4C3)cc(-c3csc(NC(C)C)n3)nc2c1 [CILUPREVIR] | – | – | – | – | – | – | 27 | – | – | 3 | – | – | – | 61 | 17 | 0.81 | 7 | 0.3 | 50000
